Laboratory results: ChEMBL document CHEMBL1143049, “Preparation, biological activity and endogenous occurrence of N6-benzyladenosines” (Bioorg Med Chem, 2007)

Assays:
K562 = experiment: Antitumor activity against human K562 cells after 72 hrs by Calcein AM assay; format: functional, cell-based; conditions: K562, 72 h
In short: (§1)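 Cells grown in DMEM at 37 °C under 5% CO2. Compounds added after 12 h preincubation in 96-well plates, final 0.5-170 μM, with 0.6% final DMSO, then 72 h exposure. Viable cells stained with Calcein AM for 1 h and read at 485/538 nm. IC50 (concentration lethal to 50% of cells) taken from dose-response curves. Run in quadruplicate.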

CCRF-CEM = experiment: Antitumor activity against human CEM cells after 72 hrs by Calcein AM assay; format: functional, cell-based; in short: as §1
Triticum aestivum = experiment: Cytokinin activity in wheat assessed as retention of chlorophyll in excised wheat leaves at 0.1 mmol/L relative to 6-Benzylaminopurine by senescence assay; format: functional
In short: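 Senescence assay measuring chlorophyll retention in excised wheat leaves. DMSO stocks brought to 10^-3 M with water, then diluted in assay medium to a final DMSO of at most 0.2%. Concentrations 10^-4 to 10^-8 M, quintuplicate, repeated at least three times. Response at the optimal concentration normalised to BAP optimum = 100.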

HL-60 = experiment: Antitumor activity against human HL60 cells after 72 hrs by Calcein AM assay; format: functional, cell-based; conditions: HL-60, 72 h; in short: as §1
B16 = experiment: Antitumor activity against mouse B16 cells after 72 hrs by Calcein AM assay; format: functional, cell-based; conditions: B16, 72 h; in short: as §1
[1] = Cytotoxicity against mouse NIH 3T3 cells after 72 hrs by Calcein AM assay; format: cell-based; conditions: NIH3T3, 72 h; in short: as §1
G-361 = experiment: Antitumor activity against human G361 cells after 72 hrs by Calcein AM assay; format: functional, cell-based; conditions: G-361, 72 h; in short: as §1
[2] = Antitumor activity against human MCF cells after 72 hrs by Calcein AM assay; format: functional, cell-based; in short: as §1
Amaranthus [3] = experiment: Cytokinin activity in Amaranthus cotyledons assessed as dark induction of betacyanin synthesis at 0.01 mmol/L relative to 6-Benzylaminopurine; format: functional
In short: (§2)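 Dark induction of betacyanin in excised Amaranthus cotyledons. DMSO stock brought to 10^-3 M in water, diluted into assay medium (DMSO ≤0.2%). Tested over 10^-4 to 10^-8 M, five replicates per concentration, assay repeated at least three times. Response at the optimal concentration expressed relative to BAP at its optimum (set to 100).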

Nicotiana tabacum [4] = experiment: Cytokinin activity in tobacco assessed as stimulation of callus growth at 1 umol/L relative to 6-Benzylaminopurine; format: functional
In short: (§3)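 Stimulation of tobacco callus growth. Compounds dissolved in DMSO, brought to 10^-3 M in water and diluted into medium (DMSO ≤0.2%). Range 10^-4 to 10^-8 M, five replicates per concentration, at least three independent repeats. Activity at the optimal concentration given relative to BAP's optimal response, taken as 100.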

HOS = experiment: Antitumor activity against human HOS cells after 72 hrs by Calcein AM assay; format: functional, cell-based; in short: as §1
[5] = target: Histidine kinase 4 (Arabidopsis thaliana) (UniProt Q9C5U0); experiment: Activation of Arabidopsis thaliana CRE1/AHK4 cytokinin receptor relative to trans-zeatin; parameters: concentration or dose not given beside the values
Sequence of Histidine kinase 4 (Arabidopsis thaliana) (Q9C5U0 whole entry): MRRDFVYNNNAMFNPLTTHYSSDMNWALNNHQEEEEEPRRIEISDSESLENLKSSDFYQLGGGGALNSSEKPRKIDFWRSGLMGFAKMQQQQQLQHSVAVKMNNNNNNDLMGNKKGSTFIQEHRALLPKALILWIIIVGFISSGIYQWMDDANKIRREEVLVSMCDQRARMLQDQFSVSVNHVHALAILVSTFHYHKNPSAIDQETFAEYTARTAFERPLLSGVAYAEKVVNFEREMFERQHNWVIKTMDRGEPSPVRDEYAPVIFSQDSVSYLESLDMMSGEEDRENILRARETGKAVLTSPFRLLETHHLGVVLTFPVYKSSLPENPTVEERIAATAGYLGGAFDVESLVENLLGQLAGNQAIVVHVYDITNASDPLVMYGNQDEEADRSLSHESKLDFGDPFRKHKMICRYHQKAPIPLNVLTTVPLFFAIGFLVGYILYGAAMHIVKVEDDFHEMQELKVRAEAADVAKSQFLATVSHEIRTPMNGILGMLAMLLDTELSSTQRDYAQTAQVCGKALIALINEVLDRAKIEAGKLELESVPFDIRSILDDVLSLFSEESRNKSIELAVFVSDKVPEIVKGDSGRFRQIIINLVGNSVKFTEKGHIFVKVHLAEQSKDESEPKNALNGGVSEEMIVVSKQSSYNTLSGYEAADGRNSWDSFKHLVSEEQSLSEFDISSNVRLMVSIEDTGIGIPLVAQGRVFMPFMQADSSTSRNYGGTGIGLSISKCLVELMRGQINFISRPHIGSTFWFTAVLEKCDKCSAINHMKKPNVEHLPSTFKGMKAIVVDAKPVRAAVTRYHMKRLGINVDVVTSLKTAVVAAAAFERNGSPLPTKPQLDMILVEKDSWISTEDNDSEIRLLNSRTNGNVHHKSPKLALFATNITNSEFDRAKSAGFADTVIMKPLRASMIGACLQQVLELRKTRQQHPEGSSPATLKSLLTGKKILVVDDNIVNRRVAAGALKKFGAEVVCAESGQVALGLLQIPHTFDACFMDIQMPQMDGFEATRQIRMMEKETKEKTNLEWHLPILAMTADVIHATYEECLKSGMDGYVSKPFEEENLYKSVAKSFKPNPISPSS
In short: (§4)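 E. coli KMI001 carrying pSTV28-AHK3 or pIN-III-AHK4, precultured overnight at 25 °C in M9 + 0.1% casamino acids to OD600 ~1. Diluted 1:600, compound or solvent added, then incubated at 25 °C for 28 h (AHK3) or 17 h (CRE1/AHK4). Supernatant incubated with 4-methylumbelliferyl β-D-galactoside for 1 h at 37 °C and stopped with Na2CO3. Fluorescence read at 365/460 nm. β-galactosidase expressed as nmol 4-MU × OD600⁻¹ × h⁻¹.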

[6] = target: T1, Histidine kinase 3 (Arabidopsis thaliana) (UniProt Q9C5U1); experiment: Activation of Arabidopsis thaliana AHK3 cytokinin receptor relative to trans-zeatin; parameters: concentration or dose not given beside the values; in short: as §4
T1 sequence (whole entry): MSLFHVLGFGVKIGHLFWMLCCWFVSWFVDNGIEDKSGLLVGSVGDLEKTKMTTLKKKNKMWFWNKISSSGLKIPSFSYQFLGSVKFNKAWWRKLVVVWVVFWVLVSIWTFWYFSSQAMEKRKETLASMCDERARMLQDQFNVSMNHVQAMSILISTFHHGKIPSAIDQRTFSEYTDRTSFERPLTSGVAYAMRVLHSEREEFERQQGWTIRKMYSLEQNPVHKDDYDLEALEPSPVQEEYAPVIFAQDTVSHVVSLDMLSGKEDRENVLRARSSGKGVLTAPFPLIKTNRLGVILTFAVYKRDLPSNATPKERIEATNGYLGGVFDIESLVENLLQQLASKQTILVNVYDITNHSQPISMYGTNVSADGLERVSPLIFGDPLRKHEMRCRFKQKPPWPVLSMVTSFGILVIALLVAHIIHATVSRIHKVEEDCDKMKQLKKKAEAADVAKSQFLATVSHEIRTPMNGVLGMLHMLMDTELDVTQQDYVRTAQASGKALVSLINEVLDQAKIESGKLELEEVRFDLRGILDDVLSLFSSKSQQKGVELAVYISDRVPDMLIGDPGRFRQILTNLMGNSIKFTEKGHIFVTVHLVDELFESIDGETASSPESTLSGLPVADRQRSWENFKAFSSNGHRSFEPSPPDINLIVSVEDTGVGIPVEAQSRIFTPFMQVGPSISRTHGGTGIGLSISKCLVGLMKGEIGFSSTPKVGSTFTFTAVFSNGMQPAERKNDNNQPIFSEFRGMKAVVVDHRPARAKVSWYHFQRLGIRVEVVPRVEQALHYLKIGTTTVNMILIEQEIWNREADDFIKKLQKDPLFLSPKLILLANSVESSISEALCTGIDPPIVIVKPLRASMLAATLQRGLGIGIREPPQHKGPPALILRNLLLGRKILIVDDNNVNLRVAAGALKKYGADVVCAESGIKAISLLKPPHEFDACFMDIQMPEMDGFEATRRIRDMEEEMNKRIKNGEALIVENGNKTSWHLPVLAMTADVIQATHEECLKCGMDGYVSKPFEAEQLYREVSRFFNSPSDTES

Nicotiana tabacum [7] = experiment: Cytokinin activity in tobacco assessed as stimulation of callus growth at 0.01 mmol/L relative to 6-Benzylaminopurine; format: functional; in short: as §3
Amaranthus [8] = experiment: Cytokinin activity in Amaranthus cotyledons assessed as dark induction of betacyanin synthesis at 0.1 mmol/L relative to 6-Benzylaminopurine; format: functional; in short: as §2

| SMILES | IC50 (K562) [µM] | IC50 (CCRF-CEM) [µM] | IC50 (HL-60) [µM] | IC50 (B16) [µM] | IC50 (G-361) [µM] | IC50 [2] [µM] | IC50 (HOS) [µM] | Activity [5] [%] | Activity [6] [%] | Activity (Triticum aestivum) [%] | IC50 [1] [µM] | Activity (Amaranthus [3]) [%] | Activity (Nicotiana tabacum [4]) [%] | Activity (Nicotiana tabacum [7]) [%] | Activity (Amaranthus [8]) [%] |
| --- | --- | --- | --- | --- | --- | --- | --- | --- | --- | --- | --- | --- | --- | --- | --- |
| Cc1cccc(CNc2ncnc3c2ncn3[C@@H]2O[C@H](CO)[C@@H](O)[C@H]2O)c1 | > 167 | 19.1 | 6.4 | > 167 | > 167 | > 167 | > 167 |  |  | 143 | > 167 | 96 | 90 |  |  |
| OC[C@H]1O[C@@H](n2cnc3c(NCc4ccccc4Cl)ncnc32)[C@H](O)[C@@H]1O | 64 | 14.5 | 1.6 | > 167 |  | > 167 | > 167 | 0.04 | 0.02 | 119 | > 167 | 113 | 93 |  |  |
| OC[C@H]1O[C@@H](n2cnc3c(NCc4ccccc4F)ncnc32)[C@H](O)[C@@H]1O | 33.2 | 4.6 | 3.2 | > 167 |  | > 167 | > 167 | 0.12 | 2.91 | 118 | > 167 | 96 | 100 |  |  |
| COc1ccc(CNc2ncnc3c2ncn3[C@@H]2O[C@H](CO)[C@@H](O)[C@H]2O)cc1 | 156 | > 167 | > 167 | 19.5 | 115 | > 167 | > 167 | 0.22 | 2.45 | 65.5 |  |  | 2 |  | 17 |
| OC[C@H]1O[C@@H](n2cnc3c(NCc4cc(F)c(F)cc4F)ncnc32)[C@H](O)[C@@H]1O |  |  |  |  |  |  |  |  |  | 99 |  |  |  | 95 | 120 |
| COc1cccc(CNc2ncnc3c2ncn3[C@@H]2O[C@H](CO)[C@@H](O)[C@H]2O)c1 | > 167 | 7.6 | 4.9 | > 167 |  | > 167 | > 167 | 0.14 | 1.12 | 209 | > 167 |  | 92 |  | 98 |
| OC[C@H]1O[C@@H](n2cnc3c(NCc4ccccc4OC(F)F)ncnc32)[C@H](O)[C@@H]1O | > 167 |  |  |  | > 167 | > 167 | > 167 |  |  | 180 |  |  |  | 89 | 81 |
| OC[C@H]1O[C@@H](n2cnc3c(NCc4ccc(Cl)cc4)ncnc32)[C@H](O)[C@@H]1O | 218 | 10.2 | 1.7 | > 167 | > 167 | > 167 | > 167 | 0.23 | 0.81 | 104 | > 167 | 35 | 46 |  |  |
| OC[C@H]1O[C@@H](n2cnc3c(NCc4ccc(F)c(F)c4F)ncnc32)[C@H](O)[C@@H]1O | > 167 | 58.2 | 13 | > 167 | > 167 | > 167 | > 167 |  |  | 144 |  |  |  | 94 | 95 |
| COc1ccc(CNc2ncnc3c2ncn3[C@@H]2O[C@H](CO)[C@@H](O)[C@H]2O)c(OC)c1 | > 167 | > 167 | 39 |  |  | > 167 | > 167 |  |  | 30 |  |  |  | 5 | 3 |

Now from value to molecule, other results behind:

| IC50 (K562) [µM] | IC50 (CCRF-CEM) [µM] | IC50 (HL-60) [µM] | IC50 (B16) [µM] | IC50 (G-361) [µM] | IC50 [2] [µM] | IC50 (HOS) [µM] | Activity [5] [%] | Activity [6] [%] | SMILES | Activity (Triticum aestivum) [%] | IC50 [1] [µM] | Activity (Amaranthus [3]) [%] | Activity (Nicotiana tabacum [4]) [%] | Activity (Nicotiana tabacum [7]) [%] | Activity (Amaranthus [8]) [%] |
| --- | --- | --- | --- | --- | --- | --- | --- | --- | --- | --- | --- | --- | --- | --- | --- |
| 27.7 | 1.6 | 0.75 |  | > 167 | 26.9 | > 167 | 0.15 | 2.63 | OC[C@H]1O[C@@H](n2cnc3c(NCc4cccc(Cl)c4)ncnc32)[C@H](O)[C@@H]1O | 72 | > 167 | 139 |  | 96 |  |
| 19.7 | 5 | 8 | > 167 | > 167 | > 167 | > 167 |  |  | OC[C@H]1O[C@@H](n2cnc3c(NCc4cccc(Br)c4)ncnc32)[C@H](O)[C@@H]1O | 89 | > 167 |  |  | 82 | 151 |
| 7.6 | 4 | 0.92 |  | > 167 | 15.3 | > 167 | 0.36 | 0.99 | OC[C@H]1O[C@@H](n2cnc3c(NCc4cccc(F)c4)ncnc32)[C@H](O)[C@@H]1O | 220 | 84 | 92 |  | 91 |  |
| 2.7 | 1.25 | 1.2 |  | > 167 | 21 | 13.2 | 0.39 | 7.67 | OC[C@H]1O[C@@H](n2cnc3c(NCc4ccc(F)cc4)ncnc32)[C@H](O)[C@@H]1O | 148 | 44.3 | 71 | 100 |  |  |
| 15.6 | 20.9 | 9 | > 167 | > 167 | > 167 | > 167 |  |  | OC[C@H]1O[C@@H](n2cnc3c(NCc4ccc(F)cc4Cl)ncnc32)[C@H](O)[C@@H]1O | 165 | > 167 |  |  | 98 | 115 |
| 18 | 0.9 | 15 | > 167 | > 167 | 6.9 | > 167 |  |  | Cc1cccc(CNc2ncnc3c2ncn3[C@@H]2O[C@H](CO)[C@@H](O)[C@H]2O)c1O |  |  |  |  | 5 | 55 |
| 5.5 | 1.4 | 0.94 | > 167 | > 167 | 5.4 | > 167 | 0.35 | 2.53 | OC[C@H]1O[C@@H](n2cnc3c(NCc4ccccc4)ncnc32)[C@H](O)[C@@H]1O [N6-BENZYLADENOSINE] |  | 39 |  |  |  |  |
